Insulin prom act: activators of insulin promoter-driven GFP, primary screen, imaging, TRM-6 cells (human fetal islet line), eGFP reporter, cell count; plate-scaled: unstimulated 0, stimulated control 100; activation, % at 2 µM; hit rate 0.81% among 130,000; AID 1296, 2008;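 active = activation at 2 µM above a set limit, confirmed on inspection of the cell images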;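 also: share of cells whose green reporter signal exceeds an intensity cutoff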
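System – TRM-6 insulin promoter–eGFP reporter cells · Probe or stimulus – 0.75 µM tamoxifen as reporter inducer · Dosing – single-point 2 µM compound dose · Incubation – tamoxifen pre-incubation 15 h overnight, then compound exposure 48 h at 37 °C · Measured by – fixed-cell fluorescence microscopy, eGFP plus Hoechst · Evaluation – percent GFP-positive cells normalized to per-plate controls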
Active calls of the source: *; [ ] = remark or other dose. The sample as a whole holds a higher share of hits than the screen did.

SMILES	Insulin prom act
O=C1[C@@H]2[C@H](C(=O)N1Cc1ccco1)[C@H]1C=C[C@@H]2C1	8
O=C1N(Cc2cccc(Cl)c2)C[C@@H]2C[C@@H](c3ccco3)N3CCC[C@@]123	683*
CCC(C(=O)NC1CCCC1)N(C(=O)Cn1nnc(-c2ccc(C)o2)n1)c1cnc2ccccc2c1 (stereo not drawn)	160*
Cc1cc(N)nc2nc(C(F)(F)F)nn12	800*
CCOC(=O)c1[nH]c2ccc(OCC)cc2c1CCCN1C(=O)c2ccccc2C1=O	6
CCN(CC)C(=O)CSc1nc2ccccc2c(=O)n1CCC(=O)NCc1ccc(F)cc1	114
Nc1ccc2c3c(cccc13)CC2	377*
COc1ccc(NC(=O)c2cccc(S(=O)(=O)N3CCc4ccccc43)c2)cn1	-6
Cc1ccsc1/C=N/N1CCN(C2c3ccccc3-c3ccccc32)CC1	-3
COc1ccc(N2CCN(c3ncnc4c3nnn4Cc3ccccc3Cl)CC2)cc1	-8
CSc1ccc(/C=N/NC(=O)c2ccc(O)cc2)cc1	-6
CCOC(=O)CN1C(c2ccc(O)cc2)Nc2ccc(Br)cc2C1c1ccccc1 (stereo not drawn)	0
Cc1ccc(C(=O)c2cc([N+](=O)[O-])ccc2N2CCCCC2)c(C)c1	148
COc1ccccc1OCC(=O)Nc1ccc(N2CCCCC2)cc1	-9
CCC(=O)/C=C1/Sc2ccccc2N1CC	329
COc1cc(NC(=O)c2ccc3c(c2)OCO3)c2ncccc2c1	412*
COc1cc(NS(=O)(=O)c2ccc(NC(=O)/C(=C\c3ccccc3OC)NC(=O)c3ccccc3)cc2)nc(OC)n1	-8
COc1cccc(C2C(C#N)=C(N)Oc3cc(C)oc(=O)c32)c1OC (stereo not drawn)	9
CC(NS(=O)(=O)c1ccccc1)C(=O)NCc1ccco1 (stereo not drawn)	-7
C=CCN1C=CC(=C/C=C(/C#N)C(=O)OCC)C=C1	163*
CCOc1ccccc1C(=O)n1nc(C)cc1C	3
COc1cccc(C(=O)Nc2cccc(C(=O)NCC(C)C)c2)c1	1
N#CC1(c2ccccc2)CCC(=NO)CC1 (stereo not drawn)	3
COCCNC(=O)C(OC(=O)CC1Sc2ccccc2NC1=O)c1ccccc1 (stereo not drawn)	414*
Nc1ccc2c3c(cccc13)C(=O)N(c1ccccc1)C2=O	165
SMILES	Insulin prom act
c1ccc(-c2onc3cc4c(cc23)OCCO4)cc1	8
CC1CCCC(NC(=O)Nc2cccs2)C1C (stereo not drawn)	9
COC(=O)c1[nH]c2ccc(C)cc2c1NC(=O)Nc1ccccc1OC	0
Cc1cc2ncn(-c3ncnc4sc5c(c34)CCC(C)C5)c2cc1C (stereo not drawn)	10
O=C(CN1C(=O)NC2(CCCCC2)C1=O)Nc1ccccc1Cl	0
CC(C)NC(=O)c1cc2cc(Br)ccc2oc1=O	129*
Cc1nnc(NC(=O)c2ccc(C)c(S(=O)(=O)N3CCCCCC3)c2)s1	2
CCOCCCNC(=O)C(Cc1ccccc1)NC(=O)c1ccco1 (stereo not drawn)	124
Cc1ccccc1CN1CCc2c(OCC(=O)N3CCCc4ccccc43)cccc2C1=O	128*
Cn1c(=O)c2c(nc(CN3CCN(CCO)CC3)n2Cc2cccc3ccccc23)n(C)c1=O	-9
CCOc1cc(S(=O)(=O)NCc2ccc3c(c2)OCO3)c(C)cc1C	141*
N/C(COc1ccccc1)=N\NS(=O)(=O)c1ccccc1	-8
O=C(CSc1nnc(-c2ccncc2)o1)Oc1ccccc1	690*
Cc1nnc(NC(=O)c2cccc(NC(=O)C(C)C)c2)s1	-5
CCN(C(=O)Cc1ccc(Br)cc1)C1CCCCC1	5
COc1ccc(N(CC(=O)NCCSCc2c(F)cccc2Cl)S(C)(=O)=O)cc1OC	7
CN(CCOc1ccccc1)CC(=O)Nc1cc([N+](=O)[O-])ccc1Cl	9
CCC(=O)Nc1nnc(SCCN2CCOCC2)s1	108
CCc1c(C)c(C#N)c2nc3ccccc3n2c1Cl	153
O=C(C1CCCO1)N1CCN(C(=S)Nc2ccc(F)cc2)CC1 (stereo not drawn)	-3
Oc1ccc(CN2CCN(Cc3ccccc3)CC2)c2cccnc12	-50
Cc1ccc(C)c(NC(=O)Cn2nnc(C(=O)NCc3cccs3)c2N)c1	-4
COC(=O)C1=C(C)N(C)C(=S)N(C)C1c1cccc(Br)c1 (stereo not drawn)	-6
CCc1nnc(NS(=O)(=O)c2ccc(NC(=O)/C=C/c3ccc(F)cc3)cc2)s1	275*
CCN(CCCNC(=O)C1CCC(=O)N1Cc1ccccc1Cl)c1cccc(C)c1 (stereo not drawn)	92*
SMILES	Insulin prom act
CC(=O)c1c(C)oc2c1C(=O)c1ccccc1C2=O	4
CC(C)(C)OC(=O)N1CCC(C(=O)N[C@@H](Cc2ccccc2)C(=O)O)CC1	-3
Nn1c(SCC(=O)N2CCOCC2)nnc1-c1ccccc1Cl	111*
Cc1nc(N2CCN(S(=O)(=O)c3ccccc3)CC2)c2c3c(sc2n1)CC(C)CC3 (stereo not drawn)	0
Cc1sc2ncnc(NCCN3CCOCC3)c2c1C	193
CCOC(=O)NC(Nc1ccc(OC)cc1)(C(F)(F)F)C(F)(F)F	-7
COc1cccc(C(=O)CSc2nnnn2C)c1	0
CCc1ccc(C2=NN(CCC(=O)NC3CC3)C(=O)CC2)cc1	3
COC(=O)CC/C(O)=C1/C(=N)CC(C)(C)CC1=O	-3
O=C(CNC(=O)c1cccs1)NCCN1CCC(Cc2ccccc2)CC1	-7
Cc1ccc(S(=O)(=O)/N=C(/Nc2c(C)n(C)n(-c3ccccc3)c2=O)c2ccccc2)cc1	3
O=[N+]([O-])c1cc(/C=N\O)ccc1Oc1ccc(F)cc1	9
CN(C)c1cc[n+](CC(=O)Nc2ccc(Oc3ccccc3)cc2)cc1	3
COC(=O)c1sccc1NC(=O)c1ccco1	169
CCN(c1ccc(OCC(=O)OCC(=O)Nc2ccc(F)c(F)c2F)cc1)S(=O)(=O)c1ccccc1	3
Cc1nnc(NC(=O)c2sc3nc(-c4cccs4)cc(C(F)(F)F)c3c2N)s1	107*[may fluoresce]
Cc1ccnc(NS(=O)(=O)c2ccc(NS(=O)(=O)c3ccccc3)cc2)n1	314
O=C1Nc2ccc([N+](=O)[O-])cc2C1(O)N1CCCCCC1 (stereo not drawn)	-2
CCC(c1nnnn1C(C)(C)C)N(Cc1cccs1)Cc1cc2cc(C)c(C)cc2n2nnnc12 (stereo not drawn)	7
COc1ccc(-n2c(Cc3cc(=O)[nH]c(=O)[nH]3)nnc2SCC(=O)Nc2cc(C(F)(F)F)ccc2Cl)cc1	255*
Oc1ccc(C=NC2CCCCC2)c(O)c1	-7
COCCN(C(=S)Nc1ccc(C(C)C)cc1)C(C)c1cccs1 (stereo not drawn)	7
Cc1ccc(/C=N/NC(=O)CCn2nc(C)cc2C)c(C)c1	0
Cc1c(C#N)c2ccccc2n1CC(=O)NCC1CCCO1 (stereo not drawn)	7
CC(C)CCSc1nnc(Cn2c(=O)sc3ccccc32)n1C	-12
COc1ccc(OCc2nnc(SCC(N)=O)n2-c2ccccc2OC)cc1	160*
COC(=O)c1ccccc1NC(=O)c1ccccc1N(C)S(C)(=O)=O	5
